Laboratory results from ChEMBL document CHEMBL4000180, “Structure-Activity Relationships of Small Molecule Autotaxin Inhibitors with a Discrete Binding Mode” (J Med Chem, 2017).
pIC50: −log10 of the molar value. Values after ≈ are worked out from the molar mass of the structure shown. Active and inactive are the calls of the source. The calls are words filed in the database; no cut-off is given here.

Columns and labels:
Autotaxin [1] = target: T1, Autotaxin (Homo sapiens, UniProt Q13822); experiment: Inhibition of human ATX expressed in HEK293 Flp-In cells using LPC as substrate measured every 30 sec for 90 mins by fluorescence assay; format: cell-based; conditions: for pIC50: read-out: IC50
Autotaxin [2] = target: T1, Autotaxin; experiment: Inhibition of recombinant human ATX using bisP-nitrophenyl phosphate as substrate measured after 30 mins
Autotaxin [3] = target: T1, Autotaxin; experiment: Noncompetitive inhibition of human ATX expressed in HEK293 Flp-in cells up to 800 nM using varying lysophosphatidyl choline substrate level by Lineweaver-Burk plot analysis; format: cell-based
Summary of the method: (§1)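 hATX from HEK293 Flp-In cells; choline release from LPC coupled to choline oxidase/HRP/homovanillic acid fluorescence in Tris pH 7.4 buffer with CaCl2 and Triton X-100. Activity measured across varying LPC concentrations at fixed inhibitor concentrations; mixed-inhibition model fitted to obtain alpha (near 1 taken as noncompetitive), with Lineweaver-Burk double-reciprocal plots for display.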

Autotaxin [4] = target: T1, Autotaxin; experiment: Inhibition of ATX in human MDA-MB-435S cells using lysophosphatidyl choline as substrate preincubated for 15 mins followed by substrate addition measured after 90 mins; format: cell-based
[5] = Kinetic aqueous solubility by CLND method; format: physicochemical; conditions: read-out: Kinetic_solubility
[6] = Lipophilicity, log D of the compound at pH 7.4 by chromatographic method; format: physicochemical; conditions: buffer
[7] = Apparent permeability of the compound at pH 7.4; format: physicochemical; conditions: not told
Autotaxin [8] = target: T1, Autotaxin; experiment: Inhibition of ATX (unknown origin) using lysophosphatidyl choline as substrate
Summary of the method: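 Human ATX produced in HEK293 Flp-In cells, 20 nM, incubated with 150 μM LPC(18:1) in 50 mM Tris pH 7.4, 0.01% Triton X-100, 50 mM CaCl2 with choline oxidase (1 U/ml), HRP (2 U/ml) and 2 mM homovanillic acid. Choline release read as HVA fluorescence, ex/em 320/450 nm, every 30 s for 90 min. Screen 400 nM–100 μM (n = 3); 10-point curves 0.3 nM–10 μM, n = 2.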

Autotaxin [9] = target: T1, Autotaxin; experiment: Noncompetitive inhibition of human ATX expressed in HEK293 Flp-in cells up to 11 nM using varying lysophosphatidyl choline substrate level by Lineweaver-Burk plot analysis; format: cell-based; summary of the method: as §1

Row | Compound | pIC50 (Autotaxin [1]) | pIC50 (Autotaxin [2]) | further results
1 | Cc1c(Sc2cccc(C(=O)O)c2)c2ccc(Cl)cc2n1C1CCCC1 | 4.60 to 4.70 | < 5.40 | 
2 | Cc1ccc2c(Sc3cccc(C(=O)O)n3)c(C)n(-c3cnn(C)c3)c2c1 | 7.60 | 7.07 | 
3 | Cc1c(Oc2cccc(C(=O)O)c2)c2ccccc2n1-c1cnn(C)c1 | < 4.52 |  | 
4 | Cc1c(Cc2cccc(C(=O)O)n2)c2ccc(Cl)cc2n1-c1cnn(C)c1 | 6.47 | 7.05 | 
5 | Cc1c(Sc2cccc(C(=O)O)c2)c2ccc(Cl)cc2n1-c1ccccc1 | 7.09 | 8.30 | pIC50 (Autotaxin [4]): > 6.52
6 | Cc1c(Sc2cccc(C(=O)O)c2)c2ccc(Cl)cc2n1-c1cnn(C)c1 | 7.96 |  | solubility kinetic [5]: 556 µM (≈ 221 µg/mL); chromatographic logD [6]: 3.36; pIC50 (Autotaxin [4]): > 6.52; Papp [7]: 6.4 ×10⁻⁶ cm/s
7 | Cc1c(Cc2cccc(C(=O)O)n2)c2ccccc2n1-c1cnn(C)c1 | < 4.52 |  | 
8 | Cc1c(SCCCC(=O)O)c2ccccc2n1-c1cnn(C)c1 | < 5.00 |  | 
9 | Cc1[nH]c2ccccc2c1Sc1cccc(C(=O)O)n1 | < 4.52 |  | 
10 | Cc1c(Sc2cccc(C(=O)O)n2)c2ccc(Cl)cc2n1-c1ccccc1 |  |  | IC50 (Autotaxin [1]; hek293): Nd(Insoluble); solubility kinetic [5]: 485 µM (≈ 192 µg/mL); chromatographic logD [6]: 4.3; Papp [7]: 15.5 ×10⁻⁶ cm/s
11 | Cc1c(Sc2cccc(C(=O)O)n2)c2ccc(Cl)cc2n1C1CCCC1 | < 5.55 | 5.70 | solubility kinetic [5]: 336 µM (≈ 130 µg/mL); chromatographic logD [6]: 4.05; Papp [7]: 29 ×10⁻⁶ cm/s
12 | Cc1c(SCCCC(=O)O)c2ccc(Cl)cc2n1-c1cnn(C)c1 | < 4.52 |  | 
13 | Cc1c(Sc2cccc(C(=O)O)n2)c2ccccc2n1C1CCCC1 | < 4.52 |  | 
14 | Cc1c(Sc2cccc(C(=O)O)n2)c2ccc(Cl)cc2n1C | 7.51 | < 5.40 | solubility kinetic [5]: 300 µM (≈ 99.8 µg/mL); chromatographic logD [6]: 2.68; Papp [7]: 3.2 ×10⁻⁶ cm/s
15 | COc1cccc2c1c(Sc1cccc(C(=O)O)n1)c(C)n2-c1cnn(C)c1 | < 4.52 |  | 
16 | Cc1c(Sc2cccc(C(=O)O)n2)c2cc(Cl)ccc2n1-c1cnn(C)c1 | 6.59 |  | 
17 | Cc1[nH]c2cc(Cl)ccc2c1Sc1cccc(C(=O)O)n1 | 7.60 | 6.22 | solubility kinetic [5]: ≥ 395 µM; chromatographic logD [6]: 2.19; Papp [7]: 1.1 ×10⁻⁶ cm/s
18 | Cc1c(Cc2cccc(C(=O)O)c2)c2ccc(Cl)cc2n1-c1cnn(C)c1 | 6.18 | 7.48 | 
19 | Cn1cc(-c2cccc(Sc3cccc(C(=O)O)n3)c2)cn1 |  |  | inhibition (Autotaxin [1]): inactive
20 | Cc1[nH]c2cccc(C)c2c1Sc1cccc(C(=O)O)n1 | < 5.10 |  | 
21 | Cc1c(Cc2cccc(C(=O)O)c2)c2ccccc2n1-c1cnn(C)c1 | < 4.52 |  | 
22 | Cc1[nH]c2cc(F)ccc2c1Sc1cccc(C(=O)O)n1 | < 4.70 |  | 
23 | Cc1c(Sc2cccc(C(=O)O)c2F)c2ccc(Cl)c(F)c2n1CC(=O)N1CC2(CC2)c2ccccc21 |  |  | pIC50 (Autotaxin [8]): 8.70
24 | Cc1c(Sc2cccc(C(=O)O)c2)c2ccc(Cl)cc2n1C | 5.92 | 7.00 | inhibition (Autotaxin [9]): Active; pIC50 (Autotaxin [8]): < 6.00
25 | Cc1c(Sc2cccc(C(=O)O)n2)c2ccc(F)cc2n1-c1ccn(C)n1 | 6.46 | 6.09 | 
26 | Cc1c(Sc2cccc(C(=O)O)n2)c2c(Cl)cccc2n1-c1cnn(C)c1 | < 4.52 |  | 
27 | Cc1c(Sc2cccc(C(=O)O)n2)c2ccccc2n1C | < 4.52 |  | 

Continued, in another order:

Row | pIC50 (Autotaxin [1]) | pIC50 (Autotaxin [2]) | Compound | further results
28 | < 4.52 |  | Cc1[nH]c2ccccc2c1Sc1cccc(C(=O)O)c1 | 
29 | 5.77 | 5.24 | Cc1c(Sc2cccc(C(=O)O)n2)c2ccccc2n1-c1cnn(C)c1 | inhibition (Autotaxin [3]): Active
30 | < 5.00 |  | Cc1cccc2c1c(Sc1cccc(C(=O)O)n1)c(C)n2-c1cnn(C)c1 | 
31 | 8.40 | 7.66 | Cc1c(Sc2cccc(C(=O)O)n2)c2ccc(Cl)cc2n1-c1cnn(C)c1 | solubility kinetic [5]: 377 µM (≈ 150 µg/mL); chromatographic logD [6]: 2.7; pIC50 (Autotaxin [4]): > 6.52; Papp [7]: 2.3 ×10⁻⁶ cm/s
32 | < 5.30 | < 4.52 | Cc1c(Sc2cccc(C(=O)O)c2)c2ccccc2n1-c1ccccc1 | 
33 | 6.91 | 7.12 | COc1ccc2c(Sc3cccc(C(=O)O)n3)c(C)n(-c3cnn(C)c3)c2c1 | 
34 | < 4.52 |  | Cc1c(Sc2cccc(C(=O)O)n2)c2ccccc2n1-c1ccccc1 | 
35 | 6.14 | 6.69 | Cc1c(Oc2cccc(C(=O)O)c2)c2ccc(Cl)cc2n1-c1cnn(C)c1 | 
36 | 5.46 to 5.52 |  | Cc1c(Sc2cccc(C(=O)O)n2)c2c(F)cccc2n1-c1ccn(C)n1 | 
37 | 6.13 | 6.54 | Cc1[nH]c2cc(Cl)ccc2c1Sc1cccc(C(=O)O)c1 | 
38 | < 4.52 |  | Cc1cc2ccc(Cl)cc2n1-c1cnn(C)c1 | 
